# Experimental data reported in ChEMBL document CHEMBL3734660, “Inhibitory effect of cytotoxic stilbenes related to resveratrol on the expression of the VEGF, hTERT and c-Myc genes” (Eur J Med Chem, 2015).
# Experiments:
# MCF7 [1] = assay: Cytotoxicity against human MCF7 cells assessed inhibition of cell proliferation after 3 days by MTT assay; conditions: MCF7, 72 h
# HT-29 [2] = assay: Down regulation of c-Myc gene expression in human HT-29 cells at 10 ug/mL after 48 hrs by RT-qPCR analysis relative to control; assay type: functional
# How it was run: (§1)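 HT-29 or MCF-7 cells grown to 70–80% confluence, serum-starved 24 h, then exposed to compound in DMSO for 48 h; DMSO-only control. Total RNA extracted and transcript measured by RT-qPCR, normalized to β-actin and expressed as percentage of control. At least three measurements; mean ± SEM; one-sample t-test.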
# HEK293 = assay: Cytotoxicity against HEK293 cells assessed inhibition of cell proliferation after 3 days by MTT assay; conditions: Homo sapiens, HEK293, 72 h
# HT-29 [3] = assay: Cytotoxicity against human HT-29 cells assessed inhibition of cell proliferation after 3 days by MTT assay; conditions: HT-29, 72 h
# [4] = Selectivity ratio of IC50 for HEK293 cells to IC50 for human HT-29 cells; assay type: ADME, cell-based; conditions: HEK293 cells versus HT-29 cells, read-out: Ratio IC50
# [5] = Selectivity ratio of IC50 for HEK293 cells to IC50 for human MCF7 cells; assay type: ADME, cell-based; conditions: HEK293 cells versus MCF7 cells, read-out: Ratio IC50
# HT-29 [6] = assay: Inhibition of VEGF protein secretion in human HT-29 cells at 10 ug/mL after 72 hrs by ELISA relative to control; assay type: functional; design: scale not given: the % may be the effect or the level left
# HT-29 [7] = assay: Down regulation of VEGF gene expression in human HT-29 cells at 10 ug/mL after 48 hrs by RT-qPCR analysis relative to control; assay type: functional
# How it was run: as §1
# HT-29 [8] = assay: Down regulation of hTERT gene expression in human HT-29 cells at 10 ug/mL after 48 hrs by RT-qPCR analysis relative to control; assay type: functional
# How it was run: as §1
# MCF7 [9] = assay: Down regulation of hTERT gene expression in human MCF7 cells at 2 ng/mL after 48 hrs by RT-qPCR analysis relative to control; assay type: functional
# How it was run: as §1
# MCF7 [10] = assay: Down regulation of c-Myc gene expression in human MCF7 cells at 1 ng/mL after 48 hrs by RT-qPCR analysis relative to control; assay type: functional
# How it was run: as §1
# HT-29 [11] = assay: Down regulation of c-Myc gene expression in human HT-29 cells at 1 ng/mL after 48 hrs by RT-qPCR analysis relative to control; assay type: functional
# How it was run: as §1
# MCF7 [12] = assay: Down regulation of VEGF gene expression in human MCF7 cells at 2 ng/mL after 48 hrs by RT-qPCR analysis relative to control; assay type: functional
# How it was run: as §1
# MCF7 [13] = assay: Down regulation of c-Myc gene expression in human MCF7 cells at 2 ng/mL after 48 hrs by RT-qPCR analysis relative to control; assay type: functional
# How it was run: as §1
# HT-29 [14] = assay: Down regulation of VEGF gene expression in human HT-29 cells at 3 ng/mL after 48 hrs by RT-qPCR analysis relative to control; assay type: functional
# How it was run: as §1
# MCF7 [15] = assay: Potency index, ratio of compound activity to resveratrol activity for down regulation of hTERT gene expression in human MCF7 cells; assay type: functional
# HT-29 [16] = assay: Down regulation of hTERT gene expression in human HT-29 cells at 3 ng/mL after 48 hrs by RT-qPCR analysis relative to control; assay type: functional
# How it was run: as §1
# [17] = Inhibition of VEGF protein secretion in human HT-29 cells at 2 ng/mL after 72 hrs by ELISA relative to control; assay type: functional; design: scale not given: the % may be the effect or the level left
# HT-29 [18] = assay: Down regulation of VEGF gene expression in human HT-29 cells at 1 ng/mL after 48 hrs by RT-qPCR analysis relative to control; assay type: functional
# How it was run: as §1
# MCF7 [19] = assay: Inhibition of VEGF protein secretion in human MCF7 cells at 2 ng/mL after 72 hrs by ELISA relative to control; assay type: functional; design: scale not given: the % may be the effect or the level left
# HT-29 [20] = assay: Inhibition of VEGF protein secretion in human HT-29 cells at 3 ng/mL after 72 hrs by ELISA relative to control; assay type: functional; design: scale not given: the % may be the effect or the level left
# MCF7 [21] = assay: Inhibition of VEGF protein secretion in human MCF7 cells at 1 ng/mL after 72 hrs by ELISA relative to control; assay type: functional; design: scale not given: the % may be the effect or the level left
# HT-29 [22] = assay: Potency index, ratio of compound activity to resveratrol activity for down regulation of c-Myc gene expression in human HT-29 cells; assay type: functional
# HT-29 [23] = assay: Down regulation of hTERT gene expression in human HT-29 cells at 1 ng/mL after 48 hrs by RT-qPCR analysis relative to control; assay type: functional
# How it was run: as §1
# MCF7 [24] = assay: Potency index, ratio of compound activity to resveratrol activity for down regulation of c-Myc gene expression in human MCF7 cells; assay type: functional
# HT-29 [25] = assay: Down regulation of hTERT gene expression in human HT-29 cells at 2 ng/mL after 48 hrs by RT-qPCR analysis relative to control; assay type: functional
# How it was run: as §1
# HT-29 [26] = assay: Down regulation of c-Myc gene expression in human HT-29 cells at 2 ng/mL after 48 hrs by RT-qPCR analysis relative to control; assay type: functional
# How it was run: as §1
# MCF7 [27] = assay: Potency index, ratio of compound activity to resveratrol activity for down regulation of VEGF gene expression in human MCF7 cells; assay type: functional
# HT-29 [28] = assay: Inhibition of VEGF protein secretion in human HT-29 cells at 1 ng/mL after 72 hrs by ELISA relative to control; assay type: functional; design: scale not given: the % may be the effect or the level left
# HT-29 [29] = assay: Potency index, ratio of compound activity to resveratrol activity for down regulation of hTERT gene expression in human HT-29 cells; assay type: functional
# MCF7 [30] = assay: Down regulation of hTERT gene expression in human MCF7 cells at 1 ng/mL after 48 hrs by RT-qPCR analysis relative to control; assay type: functional
# How it was run: as §1
# HT-29 [31] = assay: Down regulation of c-Myc gene expression in human HT-29 cells at 3 ng/mL after 48 hrs by RT-qPCR analysis relative to control; assay type: functional
# How it was run: as §1
# MCF7 [32] = assay: Down regulation of VEGF gene expression in human MCF7 cells at 1 ng/mL after 48 hrs by RT-qPCR analysis relative to control; assay type: functional
# How it was run: as §1
# HT-29 [33] = assay: Down regulation of VEGF gene expression in human HT-29 cells at 2 ng/mL after 48 hrs by RT-qPCR analysis relative to control; assay type: functional
# How it was run: as §1
# MCF7 [34] = assay: Down regulation of VEGF gene expression in human MCF7 cells at 10 ug/mL after 48 hrs by RT-qPCR analysis relative to control; assay type: functional
# How it was run: as §1
# MCF7 [35] = assay: Inhibition of VEGF protein secretion in human MCF7 cells at 10 ug/mL after 72 hrs by ELISA relative to control; assay type: functional; design: scale not given: the % may be the effect or the level left
# MCF7 [36] = assay: Down regulation of hTERT gene expression in human MCF7 cells at 10 ug/mL after 48 hrs by RT-qPCR analysis relative to control; assay type: functional
# How it was run: as §1
# MCF7 [37] = assay: Down regulation of c-Myc gene expression in human MCF7 cells at 10 ug/mL after 48 hrs by RT-qPCR analysis relative to control; assay type: functional
# How it was run: as §1
smiles,measurement,setting,value
Nc1cccc(/C=C/c2ccccc2)c1,IC50,MCF7 [1],14 µg/mL
same,Activity,HT-29 [2],100%
same,IC50,HEK293,84 µg/mL
same,IC50,HT-29 [3],12.9 µg/mL
same,selectivity ratio,[4],6.5
same,selectivity ratio,[5],6
same,Activity,HT-29 [6],77%
same,Activity,HT-29 [7],100%
same,Activity,HT-29 [8],100%
COc1ccccc1/C=C/c1cccc(N)c1,IC50,MCF7 [1],38.7 µg/mL
same,Activity,HT-29 [2],45%
same,IC50,HEK293,45 µg/mL
same,IC50,HT-29 [3],25.3 µg/mL
same,selectivity ratio,[4],1.8
same,selectivity ratio,[5],1.2
same,Activity,HT-29 [6],75%
same,Activity,HT-29 [7],67%
same,Activity,HT-29 [8],52%
Nc1cccc(/C=C/c2cccc(O)c2)c1,IC50,MCF7 [1],54 µg/mL
same,Activity,HT-29 [2],54%
same,IC50,HEK293,> 100 µg/mL
same,IC50,HT-29 [3],43 µg/mL
same,selectivity ratio,[4],> 2.3
same,selectivity ratio,[5],> 1.8
same,Activity,HT-29 [6],92%
same,Activity,HT-29 [7],52%
same,Activity,HT-29 [8],58%
COc1ccc(/C=C/c2ccc(N)cc2)cc1,Activity,MCF7 [9],51%
same,IC50,MCF7 [1],0.0021 µg/mL
same,Activity,MCF7 [10],54%
same,IC50,HEK293,0.012 µg/mL
same,Activity,HT-29 [11],88%
same,Activity,MCF7 [12],36%
same,IC50,HT-29 [3],0.0036 µg/mL
same,Activity,MCF7 [13],30%
same,Activity,HT-29 [14],67%
same,selectivity ratio,[4],3.4
same,Ratio,MCF7 [15],3000
same,Activity,HT-29 [16],48%
same,Activity,[17],84%
same,Activity,HT-29 [18],65%
same,Activity,MCF7 [19],75%
same,Activity,HT-29 [20],59%
same,Activity,MCF7 [21],100%
same,Ratio,HT-29 [22],3000
same,Activity,HT-29 [23],100%
same,selectivity ratio,[5],5.7
same,Ratio,MCF7 [24],3000
same,Activity,HT-29 [25],100%
same,Activity,HT-29 [26],71%
same,Ratio,MCF7 [27],5000
same,Activity,HT-29 [28],92%
same,Ratio,HT-29 [29],3000
same,Activity,MCF7 [30],80%
same,Activity,HT-29 [31],69%
same,Activity,MCF7 [32],48%
same,Activity,HT-29 [33],66%
COc1cccc(/C=C/c2ccccc2N)c1,IC50,MCF7 [1],6.1 µg/mL
same,Activity,HT-29 [2],79%
same,IC50,HEK293,0.5 µg/mL
same,IC50,HT-29 [3],21.2 µg/mL
same,selectivity ratio,[4],< 0.1
same,selectivity ratio,[5],< 0.1
same,Activity,HT-29 [6],51%
same,Activity,HT-29 [7],100%
same,Activity,HT-29 [8],35%
Nc1cccc(/C=C/c2ccccc2O)c1,IC50,MCF7 [1],24.7 µg/mL
same,Activity,HT-29 [2],37%
same,IC50,HEK293,96 µg/mL
same,IC50,HT-29 [3],30.4 µg/mL
same,selectivity ratio,[4],3.2
same,selectivity ratio,[5],3.9
same,Activity,HT-29 [6],76%
same,Activity,HT-29 [7],38%
same,Activity,HT-29 [8],52%
COc1ccc(/C=C/c2ccccc2O)cc1 [2-hydroxy-4'-methoxystilbene],IC50,MCF7 [1],17 µg/mL
same,Activity,HT-29 [2],58%
same,IC50,HEK293,21 µg/mL
same,IC50,HT-29 [3],10 µg/mL
same,selectivity ratio,[4],2.1
same,selectivity ratio,[5],1.2
same,Activity,HT-29 [6],69%
same,Activity,HT-29 [7],41%
same,Activity,HT-29 [8],72%
Nc1ccc(/C=C/c2ccccc2)cc1 [(E)-4-STYRYLANILINE],IC50,MCF7 [1],16 µg/mL
same,Activity,HT-29 [2],46%
same,IC50,HEK293,11.4 µg/mL
same,IC50,HT-29 [3],4.4 µg/mL
same,selectivity ratio,[4],2.6
same,selectivity ratio,[5],0.7
same,Activity,HT-29 [6],78%
same,Activity,HT-29 [7],24%
same,Activity,HT-29 [8],65%
Oc1ccc(/C=C/c2cc(O)cc(O)c2)cc1 [RESVERATROL],Activity,MCF7 [34],54%
same,IC50,MCF7 [1],16.1 µg/mL
same,Activity,HT-29 [2],51%
same,Activity,MCF7 [35],100%
same,IC50,HEK293,7.1 µg/mL
same,IC50,HT-29 [3],34.1 µg/mL
same,selectivity ratio,[4],0.2
same,Activity,MCF7 [36],77%
same,selectivity ratio,[5],0.4
same,Activity,HT-29 [6],78%
same,Activity,HT-29 [7],65%
same,Activity,MCF7 [37],41%
same,Activity,HT-29 [8],57%
